Results gathered from unrelated publications.
Each line is one published result; the experiments were not run side by side. In brackets after ≈: the same amount, converted by molar mass.

`C[C@H](N)Cn1ncc2ccc3c(c21)CCCO3` has a pKa of 8.45 (potentiometric; water).
For `CC(C)(C)c1cc(NC(=O)Nc2ccc(Oc3ccnc4[nH]c(=O)cnc34)cc2F)n(-c2ccccc2)n1`, the MTD was 40 mg/kg (general toxicity; CD-1 mouse; oral, single dose).
With `Cc1cc(C)nc(Nc2ncc(C(=O)NCCc3c(C)[nH]c4ccccc34)cn2)c1` the pKa was 5.8.
For `CCCC(CCC)NC(=O)c1ccc2c(c1)OCO2`, the MTD was 700 mg/kg (general toxicity; Swiss mouse; intraperitoneal).
`CC[C@H](C)[C@H](NC(=O)[C@H](CO)NC(=O)[C@H](CCCNC(=N)N)NC(C)=O)C(=O)N[C@H]1CSSC[C@@H](C(=O)N[C@H](C(N)=O)[C@@H](C)O)NC(=O)[C@H](CCCNC(=N)N)NC(=O)[C@H](Cc2c[nH]cn2)NC(=O)[C@H](C)NC(=O)CNC(=O)[C@H](Cc2c[nH]c3ccccc23)NC(=O)[C@H](CC(=O)O)NC(=O)[C@H](CCC(N)=O)NC(=O)[C@H](Cc2cccc3ccccc23)NC(=O)[C@H](C(C)C)NC1=O` gave a solubility of 2110 µg/mL (≈ 1130 µM) (PBS; pH 7.4).
The pKa of `COc1ccnc(C(=O)N[C@H]2COC(=O)[C@H](Cc3ccccc3)[C@@H](OC(=O)C(C)C)[C@H](C)OC2=O)c1OCOC(=O)C(C)C` is reported as 2.4.
With `C=C(CC)C(=O)c1ccc(OCC(=O)O)c(Cl)c1Cl` the MTD was 30 mg/kg (general toxicity; mouse; intraperitoneal).
`CC(=O)N[C@@H](CC(N)=O)C(=O)N[C@@H](CCCNC(=N)N)C(=O)N[C@@H](CC(C)C)C(=O)N[C@H]1CSSC[C@@H](C(=O)N[C@H](C(N)=O)[C@@H](C)O)NC(=O)[C@H](CCCNC(=N)N)NC(=O)[C@H](Cc2c[nH]cn2)NC(=O)[C@H](Cc2cccc3ccccc23)NC(=O)CNC(=O)[C@H](Cc2c[nH]c3ccccc23)NC(=O)[C@H](CC(=O)O)NC(=O)[C@H](CCC(N)=O)NC(=O)[C@H](Cc2c[nH]c3ccccc23)NC(=O)[C@H](C(C)C)NC1=O` gave a solubility of 340 µg/mL (≈ 169 µM) (PBS; pH 7.4).
`COc1ccc(C2=Nn3c(nnc3-c3cc(-c4ccc(Cl)cc4)n[nH]3)SC2C)cc1` (centres unmarked) has an MTD of 4 mg/kg (general toxicity; mouse; intravenous, 4 mg/kg, single dose).
`CCCCCCCCCCCC(=O)OC[C@@H](COP(=O)(O)OCCNC(=O)c1ccc(Cn2c(=O)[nH]c3c(N)nc(OCCOC)nc32)cc1)OC(=O)CCCCCCCCCCC` has an MTD of 150 mg/kg (general toxicity; mouse; intravenous).
The Tmax of `N=c1c2c(-c3ccccc3)c(-c3ccccc3)n(Cc3ccccc3)c2ncn1[C@H]1CC[C@H](O)CC1` is reported as about 15 h (male beagle dog, plasma; oral, 1 mg/kg, single dose).
For `CC(=O)N[C@@H](CC(N)=O)C(=O)N[C@@H](CC(N)=O)C(=O)N[C@@H](CC(C)C)C(=O)N[C@H]1CSSC[C@@H](C(=O)N[C@H](C(N)=O)[C@@H](C)O)NC(=O)[C@H](CCCNC(=N)N)NC(=O)[C@H](Cc2c[nH]cn2)NC(=O)[C@H](Cc2cccc3ccccc23)NC(=O)CNC(=O)[C@H](Cc2c[nH]c3ccccc23)NC(=O)[C@H](CC(=O)O)NC(=O)[C@H](CCC(N)=O)NC(=O)[C@H](Cc2cccc3ccccc23)NC(=O)[C@H](C(C)C)NC1=O`, the solubility was 270 µg/mL (≈ 136 µM) (PBS; pH 7.4).
For `Nc1ncc(-c2nc(N3CCOCC3)nc(N3CCOCC3)n2)c(C(F)F)n1`, the thermodynamic solubility was 13.9 µM (≈ 5.48 µg/mL) (shake flask; FeSSIF; 24 h).
`Cc1ncc(C)n2nc(/C=C/c3nc(N4CCCC4)cc(N4CCOCC4)n3)nc12` gave a Tmax of 1.2 h (male beagle dog, plasma; oral, 0.3 mg/kg).
